Data published in the M2OR odorant receptor database.
Substitutions are numbered along the chain they refer to.

Experiments:
Conditions in all cases: stereoisomer not certain
[1] = target: T1, OR4F17 (Homo sapiens) (UniProt Q8NGA8)
T1 sequence (whole entry): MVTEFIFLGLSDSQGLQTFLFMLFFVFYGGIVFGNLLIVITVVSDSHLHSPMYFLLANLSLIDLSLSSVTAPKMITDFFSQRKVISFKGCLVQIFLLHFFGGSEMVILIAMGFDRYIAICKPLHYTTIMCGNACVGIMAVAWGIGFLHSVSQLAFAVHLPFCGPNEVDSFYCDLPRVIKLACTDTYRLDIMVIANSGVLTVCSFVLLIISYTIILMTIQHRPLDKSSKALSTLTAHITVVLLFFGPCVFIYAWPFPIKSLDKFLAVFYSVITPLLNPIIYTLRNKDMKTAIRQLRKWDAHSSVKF
Method in brief: (§1)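 Assay methods differ from source to source, frequently being transient luciferase assays in mammalian cell lines. For each receptor–molecule pair, the label responsive (active) applies when the original authors judged the measured signal statistically different from baseline, and non-responsive (inactive) applies otherwise.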

[2] = target: T2, OR4F21 (Homo sapiens) (UniProt O95013)
T2 sequence (whole entry): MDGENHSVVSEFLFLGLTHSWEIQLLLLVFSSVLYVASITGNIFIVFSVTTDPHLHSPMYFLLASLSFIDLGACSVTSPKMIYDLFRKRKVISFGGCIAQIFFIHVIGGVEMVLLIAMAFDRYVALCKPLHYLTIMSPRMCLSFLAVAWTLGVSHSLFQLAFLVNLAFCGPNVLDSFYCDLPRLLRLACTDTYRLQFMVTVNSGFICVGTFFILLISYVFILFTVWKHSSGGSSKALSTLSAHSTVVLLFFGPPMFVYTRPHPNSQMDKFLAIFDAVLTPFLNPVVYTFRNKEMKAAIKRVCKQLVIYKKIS
Method in brief: as §1

[3] = target: T3, OR4F3 (Homo sapiens) (UniProt Q6IEY1)
T3 sequence (whole entry): T2 sequence (whole entry) with F44L, I107V, K310R
Method in brief: as §1

[4] = target: T4, OR4F4 (Homo sapiens) (UniProt Q96R69)
T4 sequence (whole entry): T1 sequence (whole entry) with G15E, R221C, Q293R
Method in brief: as §1

[5] = target: T5, OR4F5 (Homo sapiens) (UniProt Q8NH21)
T5 sequence (whole entry): T1 sequence (whole entry) with G15E, A141T, P160L
Method in brief: as §1

[6] = target: T6, OR4F6 (Homo sapiens) (UniProt Q8NGB9)
T6 sequence (whole entry): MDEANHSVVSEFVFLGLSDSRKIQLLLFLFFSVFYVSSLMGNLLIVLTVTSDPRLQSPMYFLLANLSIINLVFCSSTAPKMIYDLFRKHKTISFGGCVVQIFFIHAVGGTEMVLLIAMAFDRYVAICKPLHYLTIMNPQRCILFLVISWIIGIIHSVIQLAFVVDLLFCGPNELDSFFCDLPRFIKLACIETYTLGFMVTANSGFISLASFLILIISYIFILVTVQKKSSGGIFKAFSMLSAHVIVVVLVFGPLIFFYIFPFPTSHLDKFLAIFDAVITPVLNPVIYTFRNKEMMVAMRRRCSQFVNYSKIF
Method in brief: as §1

[7] = target: T7, OR4K1 (Homo sapiens) (UniProt Q8NGD4)
T7 sequence (whole entry): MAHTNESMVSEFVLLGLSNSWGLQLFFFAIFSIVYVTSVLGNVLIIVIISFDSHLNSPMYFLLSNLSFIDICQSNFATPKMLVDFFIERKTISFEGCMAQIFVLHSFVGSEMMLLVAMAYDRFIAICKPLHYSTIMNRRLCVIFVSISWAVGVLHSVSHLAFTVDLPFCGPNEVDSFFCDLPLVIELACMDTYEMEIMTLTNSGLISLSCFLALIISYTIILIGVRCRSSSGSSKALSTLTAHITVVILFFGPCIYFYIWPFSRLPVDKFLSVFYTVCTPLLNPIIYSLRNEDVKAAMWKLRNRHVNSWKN
Method in brief: as §1

[8] = test system: T8, OR4F5 T141A Q293R
T8 sequence (whole entry): T1 sequence (whole entry) with G15E, P160L, Q293R
Method in brief: as §1

[9] = test system: OR4F3 R310K
Method in brief: as §1

[10] = test system: OR4F3 V107I
Method in brief: as §1

Measured: odorant receptor agonist call

OR4F3 V107I, sequence (as listed by the source, stated change not applied): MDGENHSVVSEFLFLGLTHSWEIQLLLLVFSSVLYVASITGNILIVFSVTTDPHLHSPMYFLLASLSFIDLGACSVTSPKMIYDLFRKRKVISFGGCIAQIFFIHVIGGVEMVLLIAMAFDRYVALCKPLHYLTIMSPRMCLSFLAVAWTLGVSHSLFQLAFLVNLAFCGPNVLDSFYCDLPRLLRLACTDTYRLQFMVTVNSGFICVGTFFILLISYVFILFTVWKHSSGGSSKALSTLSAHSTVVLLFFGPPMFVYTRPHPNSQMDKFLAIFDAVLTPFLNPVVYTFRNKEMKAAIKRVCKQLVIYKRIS
OR4F3 R310K, sequence (as listed by the source, stated change not applied): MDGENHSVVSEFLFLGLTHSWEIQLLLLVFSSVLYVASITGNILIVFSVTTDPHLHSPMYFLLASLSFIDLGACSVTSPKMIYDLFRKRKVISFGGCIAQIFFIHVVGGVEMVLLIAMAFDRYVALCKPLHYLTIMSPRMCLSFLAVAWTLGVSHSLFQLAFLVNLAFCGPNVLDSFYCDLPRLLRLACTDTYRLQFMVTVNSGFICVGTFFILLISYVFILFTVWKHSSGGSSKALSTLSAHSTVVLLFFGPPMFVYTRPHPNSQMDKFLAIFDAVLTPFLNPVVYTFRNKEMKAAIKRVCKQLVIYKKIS

CCCCC(S)C(C)CO (stereo not given)
inactive: [1] | [2] | [3] | [4] | [5] | [6] | [7]

CC1=NC(C)C(C)S1 (stereo not given)
inactive: [1] | [2] | [3] | [4] | [5] | [8] | [6] | [7]

CC(CO)CS (stereo not given)
inactive: [1] | [2] | [3] | [4] | [5] | [6] | [7]

Cc1cnc(C)c(C)n1
inactive: [1] | [2] | [3] | [4] | [5] | [8] | [6] | [7]

CCCCCC(S)C(C)CO (stereo not given)
inactive: [1] | [2] | [3] | [4] | [5] | [6] | [7]

CC(=O)c1c(C)c([N+](=O)[O-])c(C(C)(C)C)c([N+](=O)[O-])c1C
inactive: [1] | [2] | [3] | [4] | [5] | [6] | [7]

CC1=C(O)C(=O)C(C)O1 (stereo not given)
inactive: [1] | [2] | [3] | [4] | [5] | [8] | [6] | [7]

CC1=C(O)C(=O)OC1C (stereo not given)
inactive: [1] | [2] | [3] | [4] | [5] | [8] | [6] | [7]

CCCC(S)CCOC(C)=O (stereo not given)
inactive: [1] | [2] | [3] | [4] | [5] | [8] | [6] | [7]

CCCCCCC=CCCC=O
inactive: [1] | [2] | [3] | [9] | [10] | [4] | [5] | [8] | [6] | [7]

CCC(S)C(C)CO (stereo not given)
inactive: [1] | [2] | [3] | [4] | [5] | [6] | [7]

CC1CCCCCCCCCCCCC(=O)C1 (stereo not given)
inactive: [1] | [2] | [3] | [4] | [5] | [6] | [7]

CCC1OC(=O)C(O)=C1C (stereo not given)
inactive: [1] | [2] | [3] | [4] | [5] | [8] | [6] | [7]

CCCCCC(=O)C(C)C(C)=O (stereo not given)
inactive: [1] | [2] | [3] | [4] | [5] | [6] | [7]

CCC1OC(C)=C(O)C1=O (stereo not given)
inactive: [1] | [2] | [3] | [4] | [5] | [8] | [6] | [7]
